Test results reported in ChEMBL document CHEMBL4715736, “Identification of anticancer agents based on the thieno[2,3-b]pyridine and 1H-pyrazole molecular scaffolds” (2016).

Assays:
Assay type in all cases: functional
[1] = test system: CCRF-CEM; assay: Growth inhibition of human CCRF-CEM cells assessed as cell growth at 0.01 uM incubated for 48 hrs by sulforhodamine B assay relative to control; conditions: read-out: Activity
Procedure, shortened: (§1)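 NCI Developmental Therapeutics Program NCI60 panel. Compounds that were active in the 10 µM one-dose screen went on to dose–response testing. Growth at each concentration is expressed relative to untreated control (100%). GI50 (concentration giving 50% of maximal inhibition of proliferation) and TGI (concentration giving total growth inhibition) were derived from the curves.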

[2] = test system: HOP-62; assay: Growth inhibition of human HOP-62 cells assessed as cell growth at 0.01 uM incubated for 48 hrs by sulforhodamine B assay relative to control; conditions: read-out: Activity
[3] = test system: HOP-92; assay: Growth inhibition of human HOP-92 cells assessed as cell growth at 0.01 uM incubated for 48 hrs by sulforhodamine B assay relative to control; conditions: read-out: Activity
[4] = test system: Malme-3M; assay: Growth inhibition of human Malme-3M cells assessed as cell growth at 0.01 uM incubated for 48 hrs by sulforhodamine B assay relative to control; conditions: read-out: Activity
[5] = test system: SK-MEL-28; assay: Growth inhibition of human SK-MEL-28 cells assessed as cell growth at 0.01 uM incubated for 48 hrs by sulforhodamine B assay relative to control; conditions: read-out: Activity
[6] = test system: NCI/ADR-RES; assay: Growth inhibition of human NCI/ADR-RES cells assessed as cell growth at 0.01 uM incubated for 48 hrs by sulforhodamine B assay relative to control; conditions: read-out: Activity
[7] = test system: 786-0; assay: Growth inhibition of human 786-0 cells assessed as cell growth at 0.01 uM incubated for 48 hrs by sulforhodamine B assay relative to control; conditions: read-out: Activity; procedure, shortened: as §1
[8] = test system: TK-10; assay: Growth inhibition of human TK-10 cells assessed as cell growth at 0.01 uM incubated for 48 hrs by sulforhodamine B assay relative to control; conditions: read-out: Activity
[9] = test system: BT-549; assay: Growth inhibition of human BT-549 cells assessed as cell growth at 0.01 uM incubated for 48 hrs by sulforhodamine B assay relative to control; conditions: read-out: Activity
[10] = test system: T47D; assay: Growth inhibition of human T47D cells assessed as cell growth at 0.01 uM incubated for 48 hrs by sulforhodamine B assay relative to control; conditions: read-out: Activity
[11] = test system: MOLT-4; assay: Growth inhibition of human MOLT-4 cells assessed as cell growth at 0.1 uM incubated for 48 hrs by sulforhodamine B assay relative to control; conditions: read-out: Activity
[12] = test system: HOP-92; assay: Growth inhibition of human HOP-92 cells assessed as cell growth at 0.1 uM incubated for 48 hrs by sulforhodamine B assay relative to control; conditions: read-out: Activity
[13] = test system: COLO 205; assay: Growth inhibition of human COLO 205 cells assessed as cell growth at 0.1 uM incubated for 48 hrs by sulforhodamine B assay relative to control; conditions: read-out: Activity; procedure, shortened: as §1
[14] = test system: HCT-116; assay: Growth inhibition of human HCT-116 cells assessed as cell growth at 0.1 uM incubated for 48 hrs by sulforhodamine B assay relative to control; conditions: read-out: Activity
[15] = test system: SW-620; assay: Growth inhibition of human SW-620 cells assessed as cell growth at 0.1 uM incubated for 48 hrs by sulforhodamine B assay relative to control; conditions: read-out: Activity
[16] = test system: SK-OV-3; assay: Growth inhibition of human SK-OV-3 cells assessed as cell growth at 0.1 uM incubated for 48 hrs by sulforhodamine B assay relative to control; conditions: read-out: Activity
[17] = test system: CAKI-1; assay: Growth inhibition of human CAKI-1 cells assessed as cell growth at 0.1 uM incubated for 48 hrs by sulforhodamine B assay relative to control; conditions: read-out: Activity; procedure, shortened: as §1
[18] = test system: SK-MEL-5; assay: Growth inhibition of human SK-MEL-5 cells assessed as cell growth at 1 uM incubated for 48 hrs by sulforhodamine B assay relative to control; conditions: read-out: Activity
[19] = test system: SK-OV-3; assay: Growth inhibition of human SK-OV-3 cells assessed as cell growth at 1 uM incubated for 48 hrs by sulforhodamine B assay relative to control; conditions: read-out: Activity
[20] = test system: DU-145; assay: Growth inhibition of human DU-145 cells assessed as cell growth at 1 uM incubated for 48 hrs by sulforhodamine B assay relative to control; conditions: read-out: Activity; procedure, shortened: as §1
[21] = test system: CCRF-CEM; assay: Growth inhibition of human CCRF-CEM cells assessed as cell growth at 100 uM incubated for 48 hrs by sulforhodamine B assay relative to control; conditions: read-out: Activity; procedure, shortened: as §1
[22] = test system: NCI-H322M; assay: Growth inhibition of human NCI-H322M cells assessed as cell growth at 100 uM incubated for 48 hrs by sulforhodamine B assay relative to control; conditions: read-out: Activity
[23] = test system: SW-620; assay: Growth inhibition of human SW-620 cells assessed as cell growth at 100 uM incubated for 48 hrs by sulforhodamine B assay relative to control; conditions: read-out: Activity
[24] = test system: SF-295; assay: Growth inhibition of human SF-295 cells assessed as cell growth at 100 uM incubated for 48 hrs by sulforhodamine B assay relative to control; conditions: read-out: Activity
[25] = test system: SNB-19; assay: Growth inhibition of human SNB-19 cells assessed as cell growth at 100 uM incubated for 48 hrs by sulforhodamine B assay relative to control; conditions: read-out: Activity
[26] = test system: U-251; assay: Growth inhibition of human U-251 cells assessed as cell growth at 100 uM incubated for 48 hrs by sulforhodamine B assay relative to control; conditions: read-out: Activity
[27] = test system: SK-MEL-2; assay: Growth inhibition of human SK-MEL-2 cells assessed as cell growth at 100 uM incubated for 48 hrs by sulforhodamine B assay relative to control; conditions: read-out: Activity
[28] = test system: TK-10; assay: Growth inhibition of human TK-10 cells assessed as cell growth at 100 uM incubated for 48 hrs by sulforhodamine B assay relative to control; conditions: read-out: Activity
[29] = test system: PC-3; assay: Growth inhibition of human PC-3 cells assessed as cell growth at 100 uM incubated for 48 hrs by sulforhodamine B assay relative to control; conditions: read-out: Activity
[30] = test system: MOLT-4; assay: Growth inhibition of human MOLT-4 cells incubated for 48 hrs by sulforhodamine B assay; conditions: for CC50: read-out: LC50 (the source's name)
Procedure, shortened: (§2)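 NCI60 panel at the NCI Developmental Therapeutics Program. Only compounds active in the 10 µM screen went to dose-response testing. GI50, the concentration giving 50% of maximal inhibition of proliferation, and TGI, the concentration giving total growth inhibition, were derived from the dose-response curves.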

[31] = test system: NCI-H460; assay: Growth inhibition of human NCI-H460 cells incubated for 48 hrs by sulforhodamine B assay; procedure, shortened: as §2
[32] = test system: KM12; assay: Growth inhibition of human KM12 cells incubated for 48 hrs by sulforhodamine B assay; procedure, shortened: as §2
[33] = test system: MDA-MB-435; assay: Growth inhibition of human MDA-MB-435 cells incubated for 48 hrs by sulforhodamine B assay; conditions: for CC50: read-out: LC50 (the source's name); procedure, shortened: as §2
[34] = test system: UACC-257; assay: Growth inhibition of human UACC-257 cells incubated for 48 hrs by sulforhodamine B assay
Procedure, shortened: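 NCI DTP 60-line human tumour panel. Dose-response curves were run only for ligands active in the initial 10 µM screen. GI50 (concentration giving 50% of maximal inhibition of proliferation) and TGI (concentration giving total growth inhibition) were derived from these curves.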

[35] = test system: MDA-MB-231; assay: Growth inhibition of human MDA-MB-231 cells incubated for 48 hrs by sulforhodamine B assay; conditions: for CC50: read-out: LC50 (the source's name); procedure, shortened: as §2

Cc1cc(C)c(NC(=O)c2sc3nc4c(cc3c2N)CN(Cc2ccccc2)CC4)c(C)c1
growth at 0.01 µM [1]: 100%
growth at 0.01 µM [2]: 83%
growth at 0.01 µM [3]: 85%
growth at 0.01 µM [4]: 106%
growth at 0.01 µM [5]: 97%
growth at 0.01 µM [6]: 104%
growth at 0.01 µM [7]: 91%
growth at 0.01 µM [8]: 103%
growth at 0.01 µM [9]: 87%
growth at 0.01 µM [10]: 90%
growth at 0.1 µM [11]: 98%
growth at 0.1 µM [12]: 70%
growth at 0.1 µM [13]: 104%
growth at 0.1 µM [14]: 97%
growth at 0.1 µM [15]: 98%
growth at 0.1 µM [16]: 98%
growth at 0.1 µM [17]: 90%
growth at 1 µM [18]: 59%
growth at 1 µM [19]: 88%
growth at 1 µM [20]: 95%
growth at 100 µM [21]: -3%
growth at 100 µM [22]: 39%
growth at 100 µM [23]: -43%
growth at 100 µM [24]: -2%
growth at 100 µM [25]: 25%
growth at 100 µM [26]: -43%
growth at 100 µM [27]: 6%
growth at 100 µM [28]: 5%
growth at 100 µM [29]: 15%
GI50 [30]: 4.15 µM
TGI [30]: > 100 µM
CC50 [30]: > 100 µM
GI50 [31]: 3.29 µM
LC50 [31]: > 100 µM
TGI [31]: 16.3 µM
GI50 [32]: 3.26 µM
LC50 [32]: > 100 µM
TGI [32]: 43.1 µM
GI50 [33]: 0.399 µM
TGI [33]: 4.38 µM
CC50 [33]: 68.9 µM
GI50 [34]: 6.71 µM
LC50 (concentration killing 50% of cells) [34]: > 100 µM
TGI [34]: > 100 µM
GI50 [35]: 5.75 µM
TGI [35]: 58.9 µM
CC50 [35]: > 100 µM

Cc1cccc(NC(=O)c2sc3nc4c(cc3c2N)C(=O)CCC4)c1
growth at 0.01 µM [1]: 96%
growth at 0.01 µM [2]: 88%
growth at 0.01 µM [3]: 87%
growth at 0.01 µM [4]: 91%
growth at 0.01 µM [5]: 93%
growth at 0.01 µM [6]: 98%
growth at 0.01 µM [7]: 88%
growth at 0.01 µM [8]: 91%
growth at 0.01 µM [9]: 87%
growth at 0.01 µM [10]: 79%
growth at 0.1 µM [11]: 95%
growth at 0.1 µM [12]: 69%
growth at 0.1 µM [13]: 78%
growth at 0.1 µM [14]: 68%
growth at 0.1 µM [15]: 60%
growth at 0.1 µM [16]: 73%
growth at 0.1 µM [17]: 73%
growth at 1 µM [18]: 16%
growth at 1 µM [19]: 7%
growth at 1 µM [20]: 3%
growth at 100 µM [21]: -7%
growth at 100 µM [22]: -22%
growth at 100 µM [23]: 3%
growth at 100 µM [24]: 7%
growth at 100 µM [25]: -74%
growth at 100 µM [26]: -43%
growth at 100 µM [27]: -74%
growth at 100 µM [28]: -23%
growth at 100 µM [29]: -26%
TGI [30]: > 100 µM
CC50 [30]: > 100 µM
GI50 [31]: 0.286 µM
LC50 [31]: > 100 µM
TGI [31]: ≥ 100 µM
GI50 [32]: 0.21 µM
LC50 [32]: > 100 µM
TGI [32]: > 100 µM
GI50 [33]: 0.0297 µM
TGI [33]: 0.115 µM
CC50 [33]: 0.681 µM
GI50 [34]: ≥ 0.148 µM
LC50 (concentration killing 50% of cells) [34]: > 100 µM
TGI [34]: > 100 µM
GI50 [35]: 0.559 µM
TGI [35]: ≥ 100 µM
CC50 [35]: > 100 µM
